Activity calls are given as the source filed them. The rule behind the calls is not given here.
Experiments:
Sphingosine kinase 1 [1] = target: T1, Sphingosine kinase 1 (Homo sapiens, UniProt Q9NYA1); assay: Inhibition of EGFP-fused human SPHK1 expressed in CHO cells at 10 uM; assay type: cell-based
Method in brief: (§1)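 Enzyme source: lysates (40 µg protein) of CHO cells transiently transfected (Lipofectamine 2000) with human SPHK1 (EGFP fusion) or SPHK2 plasmid. Compound at 10 µM in sphingosine kinase buffer with sphingosine-BSA complex (1 mM stock) and cold plus γ-[32P]ATP; 30 min at 37 °C. Lipids extracted with acidified chloroform/methanol, run on TLC, phosphorimaged; triplicate lanes per tube.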

[2] = target: T2, Sphingosine kinase 2 (Homo sapiens) (UniProt Q9NRA0); assay: Inhibition of human cloned SPHK2 expressed in CHO cells at 10 uM; assay type: cell-based; method in brief: as §1
T2 sequence (whole entry): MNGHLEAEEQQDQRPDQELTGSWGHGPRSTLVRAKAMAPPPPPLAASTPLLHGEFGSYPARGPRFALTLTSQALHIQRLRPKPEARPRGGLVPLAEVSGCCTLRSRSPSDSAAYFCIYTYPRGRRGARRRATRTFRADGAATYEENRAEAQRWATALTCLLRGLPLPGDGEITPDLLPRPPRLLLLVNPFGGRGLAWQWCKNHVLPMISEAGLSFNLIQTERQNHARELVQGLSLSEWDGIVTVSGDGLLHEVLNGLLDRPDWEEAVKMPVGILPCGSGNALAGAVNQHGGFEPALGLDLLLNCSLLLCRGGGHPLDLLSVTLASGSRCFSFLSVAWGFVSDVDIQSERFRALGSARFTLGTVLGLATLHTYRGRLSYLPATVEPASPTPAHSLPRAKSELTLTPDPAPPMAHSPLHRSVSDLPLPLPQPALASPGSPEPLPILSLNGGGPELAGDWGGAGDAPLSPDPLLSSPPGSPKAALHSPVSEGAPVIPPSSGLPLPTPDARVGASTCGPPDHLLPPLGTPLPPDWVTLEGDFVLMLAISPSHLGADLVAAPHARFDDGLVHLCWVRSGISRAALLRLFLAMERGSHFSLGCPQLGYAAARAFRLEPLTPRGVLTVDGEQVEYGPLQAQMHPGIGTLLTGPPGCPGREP

Sphingosine kinase 1 [3] = target: T1, Sphingosine kinase 1; assay: Inhibition of EGFP-fused human SPHK1 expressed in CHO cells using D-erythro-sphingosine as substrate by Michaelis-Menten plot
Method in brief: (§2)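 Kinetics of huSPHK1 or huSPHK2 from transfected CHO lysates, with D-erythro-sphingosine as substrate, in the 32P-ATP TLC assay (30 min, 37 °C). Michaelis-Menten behaviour was used to derive Km for sphingosine and Ki for the inhibitors.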

Sphingosine kinase 1 [4] = target: T1, Sphingosine kinase 1; assay: Inhibition of EGFP-fused human SPHK1 expressed in CHO cells; assay type: cell-based
Method in brief: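 SPHK1 from transfected CHO cell lysates (40 µg per tube), sphingosine-BSA and γ-[32P]ATP, 30 min at 37 °C. Compounds tested at 0, 10, 25, 50 and 100 µM. Radiolabelled S1P measured by TLC and phosphorimaging. IC50 obtained from triplicate experiments and reported as mean ± SD.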

Sphingosine kinase 1 [5] = target: T1, Sphingosine kinase 1; assay: Effect on EGFP-fused human SPHK1 activity expressed in CHO cells at 10 uM relative to basal level; assay type: cell-based; method in brief: as §1
[6] = target: T2, Sphingosine kinase 2 (Homo sapiens); assay: Effect on human cloned SPHK2 activity expressed in CHO cells at 10 uM relative to basal level; assay type: cell-based; method in brief: as §1
U-937 [7] = assay: Inhibition of basal sphingosine-1-phosphate levels in human U937 cells at 5 uM after 2 hrs by ELISA; assay type: functional, cell-based
Method in brief: (§3)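 Human monocytic U937 cells, stimulated or not with TNFα, were incubated with or without inhibitor at 5 µM for 2 h. Cellular S1P was quantified by competitive S1P ELISA (sensitivity 30 nM).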

U-937 [8] = assay: Inhibition of TNF-alpha-induced sphingosine-1-phosphate levels in human U937 cells at 5 uM after 2 hrs by ELISA; assay type: functional, cell-based; method in brief: as §3
Sphingosine kinase 1 [9] = target: T1, Sphingosine kinase 1; assay: Inhibition of human SPHK1 expressed in human U937 cells assessed as inhibition of endogenous sphingosine-1-phosphate levels at 5 uM after 2 hrs by ELISA; assay type: cell-based; settings: U-937
Method in brief: (§4)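 U937 cells transfected with huSPHK1 or huSPHK2 plasmid, then incubated with or without inhibitor at 5 µM for 2 h. Endogenous S1P was measured by competitive ELISA (sensitivity 30 nM).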

[10] = target: T2, Sphingosine kinase 2 (Homo sapiens); assay: Inhibition of human SPHK2 expressed in human U937 cells assessed as inhibition of endogenous sphingosine-1-phosphate levels at 5 uM after 2 hrs by ELISA; assay type: cell-based; settings: U-937; method in brief: as §4
U-937 [11] = assay: Antiproliferative activity against human U937 cells at 10 uM after 24 to 72 hrs by MTT assay; assay type: functional
Method in brief: (§5)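 U937 or HL60 cells in RPMI 1640 with 10% FBS and 1% L-glutamine; 50 000 cells/well at 1 × 10^6 cells/mL. Compound at 10 µM, DMSO 0.5% of volume as vehicle control. Incubated 24, 48, 72 h at 37 °C, 5% CO2. MTT (4 mg/mL in RPMI) added for 2 h in dark, crystals dissolved in DMSO/glycine buffer, A570 read.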

HL-60 = assay: Antiproliferative activity against human HL60 cells at 10 uM after 24 to 72 hrs by MTT assay; assay type: functional; method in brief: as §5
[12] = target: Protein kinase C alpha type (Homo sapiens) (UniProt P17252); assay: Inhibition of human PKCalpha at 100 uM by gel electrophoresis
Method in brief: (§6)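 PepTag nonradioactive assay: purified human PKCα with C1 peptide, PKC activator and reaction buffer. Inhibitor at 10, 25, 50, 75 or 100 µM, preincubated 2 min, then 30 min at 30 °C with enzyme. Stopped at 95 °C for 10 min.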

Sphingosine kinase 2 = target: T3, Sphingosine kinase 2 (Homo sapiens, UniProt Q9NRA0); assay: Inhibition of human cloned SPHK2 expressed in CHO cells using D-erythro-sphingosine as substrate by Michaelis-Menten plot; method in brief: as §2
T3 sequence (Q9NRA0 whole entry): T2 sequence (whole entry)

[13] = target: Protein kinase C alpha type (Homo sapiens) (UniProt P17252); assay: Inhibition of human PKCalpha at 50 uM by gel electrophoresis; method in brief: as §6

T1 sequence (Q9NYA1 whole entry, the tested form may be a part): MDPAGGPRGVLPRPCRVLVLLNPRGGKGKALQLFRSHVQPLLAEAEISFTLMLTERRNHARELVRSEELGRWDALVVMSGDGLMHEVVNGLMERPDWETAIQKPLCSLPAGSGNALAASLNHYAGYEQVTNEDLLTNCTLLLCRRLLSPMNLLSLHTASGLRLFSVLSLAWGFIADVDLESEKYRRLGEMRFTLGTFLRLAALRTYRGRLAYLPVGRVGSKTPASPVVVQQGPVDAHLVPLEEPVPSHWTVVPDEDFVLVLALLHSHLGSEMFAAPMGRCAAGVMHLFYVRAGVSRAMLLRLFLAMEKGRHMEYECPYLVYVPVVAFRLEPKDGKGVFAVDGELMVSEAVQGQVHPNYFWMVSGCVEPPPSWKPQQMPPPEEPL

Structure (SMILES)	inhibition (Sphingosine kinase 1 [1])	inhibition [2]	Ki (Sphingosine kinase 1 [3])	IC50 (Sphingosine kinase 1 [4])	Activity (Sphingosine kinase 1 [5])	Activity [6]	Activity (Sphingosine kinase 1 [9])	Activity [10]	Activity [12]	Ki (Sphingosine kinase 2)	Activity [13]	Activity (U-937 [7])	Activity (U-937 [8])	Activity (U-937 [11])	Activity (HL-60)
CCCCC#C[C@@H](O)[C@@H](N)CO	inactive	inactive			132%	109%									
CCCCCCCCCCCCCC#CC(=O)[C@@H]1COC(C)(C)N1C(=O)OC(C)(C)C	54.7%	inactive	3 µM	3.3 µM	45.3%	117%	Active		Active				Active	10%	10%
CCCCCCCCCCCCC/C=C/[C@@H](O)[C@H](CO)N(C)C [DIMETHYLSPINGOSINE]		33%				67%		Active		12.5 µM	Active	Active	Active		
CCCCCCCCCCCCCC#C[C@@H](O)[C@@H](N)CO	24.4%	inactive			75.6%	152%									
CCCCCCC(=O)[C@@H]1COC(C)(C)N1C(=O)OC(C)(C)C	4.71%	inactive			95.3%	126%									
CCCCCCCCC#C[C@@H](O)[C@@H](N)CO	13.7%	inactive			86.3%	116%									
CCCCCCCCC#CC(=O)[C@@H]1COC(C)(C)N1C(=O)OC(C)(C)C	15.2%	37.2%			84.8%	62.8%									
CCCCCCCCCCCCCC#C[C@@H](O)[C@@H]1COC(C)(C)N1C(=O)OC(C)(C)C	inactive	inactive			112%	123%									

Continued, in another order:

inhibition (Sphingosine kinase 1 [1])	inhibition [2]	Ki (Sphingosine kinase 1 [3])	IC50 (Sphingosine kinase 1 [4])	Activity (Sphingosine kinase 1 [5])	Activity [6]	Activity (Sphingosine kinase 1 [9])	Activity [10]	Activity [12]	Ki (Sphingosine kinase 2)	Activity [13]	Structure (SMILES)	Activity (U-937 [7])	Activity (U-937 [8])	Activity (U-937 [11])	Activity (HL-60)
56.9%	54.1%	1 µM	1.2 µM	43.1%	45.9%	Active	Active				CCCCCCCCCCCCCC#CC(=O)[C@H](CO)NC(=O)OC(C)(C)C	Active	inactive	Active	
9.08%	inactive			90.9%	115%						CCCCC#CC(=O)[C@@H]1COC(C)(C)N1C(=O)OC(C)(C)C				
inactive	inactive			106%	117%						CCCCC#CC(=O)[C@H](CO)NC(=O)OC(C)(C)C				
inactive	inactive			117%	111%						CCCCC#C[C@H](O)[C@H](CO)NC(=O)OC(C)(C)C				
4.2%	inactive			95.8%	89.9%						CCCCCCCCC#CC(=O)[C@H](CO)NC(=O)OC(C)(C)C				
